Measurements: ChEMBL document CHEMBL1671867, “Novel polymyxin derivatives carrying only three positive charges are effective antibacterial agents” (Antimicrob Agents Chemother, 2008)
Converted amounts (≈) assume the structure as drawn.

Legend:
Serratia marcescens = assay: Antibacterial activity against Serratia marcescens ATCC 8100 by Etest method in presence of 4 ug/ml NAB7072; type: functional
Escherichia coli [1] = assay: Antibacterial activity against Escherichia coli IH3080 by Etest method; type: functional
In short: (§1)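 E-strip MIC on Mueller-Hinton agar without added peptide; inoculum per manufacturer, matching CLSI M2-A9.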

Pseudomonas aeruginosa [2] = assay: Antibacterial activity against Pseudomonas aeruginosa ATCC 27853by Etest method in presence of 2 ug/ml NAB739; type: functional
Acinetobacter baumannii [3] = assay: Antibacterial activity against Acinetobacter baumannii ATCC 19606 by Etest method in presence of NAB739; type: functional
Escherichia coli [4] = assay: Antibacterial activity against 5 x 10^5 CFU/ml Escherichia coli ATCC […] by Etest method in presence of […] NAB739; type: functional
Escherichia coli [5] = assay: Antibacterial activity against Escherichia coli ATCC […] by Etest method in presence of 1 ug/ml NAB7061; type: functional
Klebsiella pneumoniae [6] = assay: Antibacterial activity against Klebsiella pneumoniae by Etest method in presence of 4 ug/ml NAB7064; type: functional
Proteus mirabilis = assay: Antibacterial activity against Proteus mirabilis ATCC 29906 by Etest method in presence of 4 ug/ml NAB7073; type: functional
Klebsiella pneumoniae [7] = assay: Antibacterial activity against Klebsiella pneumoniae ATCC 13883 by Etest method in presence of 4 ug/ml NAB7061; type: functional
In short: (§2)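 MICs of the antibiotic taken from E-strips on Mueller-Hinton agar, run both with and without peptide. […] Inoculum was prepared per the strip manufacturer, matching CLSI M2-A9.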

Acinetobacter baumannii [8] = assay: Antibacterial activity against Acinetobacter baumannii ATCC 19606 by Etest method in presence of 0.5 ug/ml NAB739; type: functional
Escherichia coli [9] = assay: Antibacterial activity against Escherichia coli IH3080 by Etest method in presence of 4 ug/ml NAB7064; type: functional
Acinetobacter baumannii [10] = assay: Antibacterial activity against Acinetobacter baumannii F264 by Etest method in presence of 1 ug/ml NAB739; type: functional
Escherichia coli [11] = assay: microbe, parasite or virus in culture; conditions: ATCC 25992
Pseudomonas aeruginosa [12] = assay: Antibacterial activity against Pseudomonas aeruginosa ATCC 27853by Etest method; type: functional; in short: as §2
Enterobacter cloacae [13] = assay: Antibacterial activity against Enterobacter cloacae CCUG52947 by Etest method in presence of 4 ug/ml NAB7067; type: functional
Acinetobacter baumannii [14] = assay: Antibacterial activity against Acinetobacter baumannii by Etest method in presence of 4 ug/ml NAB7071; type: functional
Escherichia coli [15] = assay: Antibacterial activity against Escherichia coli IH3080 by Etest method in presence of 2 ug/ml NAB7062; type: functional
Escherichia coli [16] = assay: microbe, parasite or virus in culture; conditions: ATCC 25992; remark: listed apart in the source
Escherichia coli [17] = assay: Antibacterial activity against 5 x 10^5 CFU/ml Escherichia coli ATCC 25992 in presence of 8 ug/ml NAB7061 by Checkerboard method; type: functional
Citrobacter freundii = assay: Antibacterial activity against Citrobacter freundii ATCC 8090 by Etest method in presence of 4 ug/ml NAB7069; type: functional
Klebsiella pneumoniae [18] = assay: Antibacterial activity against Klebsiella pneumoniae ATCC 13883 by Etest method in presence of NAB7061; type: functional; in short: as §2
Escherichia coli [19] = assay: Antibacterial activity against 5 x 10^5 CFU/ml Escherichia coli ATCC […] by Etest method by Etest in presence of 2 ug/ml NAB7061; type: functional
Escherichia coli [20] = assay: Antibacterial activity against Escherichia coli NCTC13353 by Etest method in presence of 4 ug/ml NAB7062; type: functional
Acinetobacter baumannii [21] = assay: Antibacterial activity against Acinetobacter baumannii F264 by Etest method; type: functional; in short: as §1
Acinetobacter baumannii [22] = assay: Antibacterial activity against Acinetobacter baumannii ATCC 19606 by Etest method in presence of 1 ug/ml NAB739; type: functional
Escherichia coli [23] = assay: Antibacterial activity against Escherichia coli ATCC […] by Etest method in presence of NAB7061; type: functional
Enterobacter cloacae [24] = assay: Antibacterial activity against Enterobacter cloacae ATCC 23355 […] by Etest method in presence of NAB7061; type: functional
Escherichia coli [25] = assay: Antibacterial activity against 5 x 10^5 CFU/ml Escherichia coli ATCC 25992 in presence of 2 ug/ml NAB7061 by Checkerboard method; type: functional
Escherichia coli [26] = assay: microbe, parasite or virus in culture; conditions: ATCC 25992; remark: listed apart in the source
Escherichia coli [27] = assay: Antibacterial activity against Escherichia coli ATCC […] by Etest method in presence of 4 ug/ml NAB7064; type: functional
Pseudomonas aeruginosa [28] = assay: Antibacterial activity against Pseudomonas aeruginosa ATCC 27853by Etest method in presence of 1 ug/ml NAB739; type: functional; in short: as §2
Escherichia coli [29] = assay: Antibacterial activity against Escherichia coli ATCC 25992 in presence of NAB7061; type: functional
Escherichia coli [30] = assay: Antibacterial activity against 5 x 10^5 CFU/ml Escherichia coli ATCC […] by Etest method by Etest in presence of 1 ug/ml NAB7061; type: functional
Klebsiella pneumoniae [31] = assay: Antibacterial activity against Klebsiella pneumoniae ATCC 13883 by Etest method; type: functional; in short: as §2
Escherichia coli [32] = assay: microbe, parasite or virus in culture; conditions: ATCC 25992; remark: listed apart in the source
Escherichia coli [33] = assay: Antibacterial activity against 5 x 10^5 CFU/ml Escherichia coli ATCC 25992 in presence of 16 ug/ml NAB7061 by Checkerboard method; type: functional
Klebsiella oxytoca [34] = assay: Antibacterial activity against Klebsiella oxytoca CCUG51683 by Etest method in presence of 4 ug/ml NAB7066; type: functional
Escherichia coli [35] = assay: Antibacterial activity against 5 x 10^5 CFU/ml Escherichia coli ATCC […] by Etest method by Etest in presence of 4 ug/ml NAB7061; type: functional
In short: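 Antibiotic MICs were read from E-strips on Mueller-Hinton agar containing the peptide at 1 to 16 μg/ml in twofold steps, or at a single 4 μg/ml, and on agar without peptide. The inoculum was prepared per the strip maker's instructions and matched CLSI M2-A9. Values come from two independent determinations.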

Klebsiella oxytoca [36] = assay: Antibacterial activity against Klebsiella oxytoca ATCC 13182 by Etest method in presence of 4 ug/ml NAB7065; type: functional
Acinetobacter baumannii [37] = assay: Antibacterial activity against Acinetobacter baumannii F264 by Etest method in presence of 0.5 ug/ml NAB739; type: functional
Klebsiella pneumoniae [38] = assay: Antibacterial activity against Klebsiella pneumoniae ATCC 13883 by Etest method in presence of 1 ug/ml NAB7061; type: functional; in short: as §2
Enterobacter cloacae [39] = assay: Antibacterial activity against Enterobacter cloacae ATCC 23355 […] by Etest method in presence of 1 ug/ml NAB7061; type: functional
Escherichia coli [40] = assay: Antibacterial activity against Escherichia coli IH3080 by Etest method in presence of 1 ug/ml NAB7061; type: functional
Acinetobacter baumannii [41] = assay: Antibacterial activity against Acinetobacter baumannii ATCC 19606 by Etest method; type: functional

Q: For `CO[C@H]1/C=C/O[C@@]2(C)Oc3c(C)c(O)c4c(O)c(c(/C=N/N5CCN(C)CC5)c(O)c4c3C2=O)NC(=O)/C(C)=C\C=C\[C@H](C)[C@H](O)[C@@H](C)[C@@H](O)[C@@H](C)[C@H](OC(C)=O)[C@@H]1C` [RIFAMPIN], which MIC (Serratia marcescens) is on record?
A: 16 µg/mL

Q: What about the MIC (Escherichia coli [1]) of the same molecule?
A: 8 µg/mL (≈ 9.72 µM)

Q: And the MIC (Pseudomonas aeruginosa [2])?
A: 4 µg/mL

Q: And the “fractional inhibitory concentration index (FICI)” value (Acinetobacter baumannii [3])?
A: 0.126

Q: What about the MIC (Escherichia coli [4]) of the same molecule?
A: 12 µg/mL

Q: And the MIC (Escherichia coli [5])?
A: 0.19 µg/mL

Q: What about the MIC (Klebsiella pneumoniae [6]) of the same molecule?
A: 0.19 µg/mL

Q: And the MIC (Proteus mirabilis)?
A: 1 µg/mL

Q: What about the MIC (Klebsiella pneumoniae [7]) of the same molecule?
A: 0.064 µg/mL

Q: And the MIC (Acinetobacter baumannii [8])?
A: 0.047 µg/mL

Q: What about the MIC (Escherichia coli [9]) of the same molecule?
A: 0.023 µg/mL

Q: And the MIC (Acinetobacter baumannii [10])?
A: 0.016 µg/mL

Q: What about the MIC (Escherichia coli [11]) of the same molecule?
A: 8 µg/mL (≈ 9.72 µM)

Q: And the MIC (Pseudomonas aeruginosa [12])?
A: 32 µg/mL (≈ 38.9 µM)

Q: What about the MIC (Enterobacter cloacae [13]) of the same molecule?
A: 0.032 µg/mL

Q: What about the MIC (Acinetobacter baumannii [14]) of the same molecule?
A: 0.032 µg/mL

Q: What about the MIC (Escherichia coli [15]) of the same molecule?
A: 0.19 µg/mL

Q: And the MIC (Escherichia coli [16])?
A: 8 µg/mL (≈ 9.72 µM)

Q: And the MIC (Escherichia coli [17])?
A: 0.031 µg/mL

Q: What about the MIC (Citrobacter freundii) of the same molecule?
A: 0.023 µg/mL

Q: What about the MIC (Klebsiella pneumoniae [18]) of the same molecule?
A: ≤ 0.073 µg/mL

Q: And the MIC (Escherichia coli [19])?
A: 0.064 µg/mL

Q: And the MIC (Escherichia coli [20])?
A: 0.064 µg/mL

Q: And the MIC (Acinetobacter baumannii [21])?
A: 12 µg/mL (≈ 14.6 µM)

Q: And the MIC (Acinetobacter baumannii [22])?
A: 0.006 µg/mL

Q: What about the “fractional inhibitory concentration index (FICI)” value (Escherichia coli [23]) of the same molecule?
A: 0.071

Q: And the MIC (Enterobacter cloacae [24])?
A: 0.26 µg/mL

Q: What about the MIC (Escherichia coli [25]) of the same molecule?
A: 0.5 µg/mL

Q: What about the MIC (Escherichia coli [26]) of the same molecule?
A: 8 µg/mL (≈ 9.72 µM)

Q: And the MIC (Escherichia coli [27])?
A: 0.016 µg/mL

Q: And the MIC (Pseudomonas aeruginosa [28])?
A: 16 µg/mL

Q: What about the “fractional inhibitory concentration index (FICI)” value (Escherichia coli [29]) of the same molecule?
A: <=0.128

Q: What about the MIC (Escherichia coli [30]) of the same molecule?
A: 0.19 µg/mL

Q: And the MIC (Klebsiella pneumoniae [31])?
A: > 16 µg/mL

Q: And the MIC (Escherichia coli [32])?
A: 8 µg/mL (≈ 9.72 µM)

Q: What about the MIC (Escherichia coli [33]) of the same molecule?
A: 0.031 µg/mL

Q: What about the MIC (Klebsiella oxytoca [34]) of the same molecule?
A: 0.012 µg/mL

Q: And the MIC (Escherichia coli [35])?
A: 0.016 µg/mL

Q: What about the MIC (Klebsiella oxytoca [36]) of the same molecule?
A: 0.032 µg/mL

Q: And the MIC (Acinetobacter baumannii [37])?
A: 0.094 µg/mL

Q: What about the MIC (Klebsiella pneumoniae [38]) of the same molecule?
A: 1.5 µg/mL

Q: What about the MIC (Enterobacter cloacae [39]) of the same molecule?
A: 8 µg/mL

Q: And the MIC (Escherichia coli [40])?
A: 0.25 µg/mL

Q: What about the MIC (Acinetobacter baumannii [41]) of the same molecule?
A: 4 µg/mL (≈ 4.86 µM)
